The subject of data set [1] is CYP3A4. Conditions: inhibits other CYP isoforms at higher concentrations; ref Jia and Liu, 2007; cited from earlier work.
In data set [2] the test system is 4-oxo-4-HPR formation in pooled mouse liver microsomes (MLM). Nature of the data set: Effect of CYP enzyme inhibitors on 4-oxo-4-HPR formation from 4-HPR in MLM. Conditions: inhibitor 10 µM, 4-HPR 25 µM, 60 min. Format: in vitro ADME. A digest of the protocol:
(§1)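 Pooled liver microsomes (0.5 mg protein·mL−1) were preincubated 20 min at 37°C, pH 7.4 phosphate buffer, with the NADPH-generating system and a CYP2C8, 2C9 or 3A4 inhibitor or no inhibitor. Then 25 µM substrate was added for 60 min at 37°C. Acetonitrile/internal-standard quench, centrifugation, and HPLC quantitation of 4-oxo product followed. Performed in triplicate.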

In data set [3] the test system is 4-oxo-4-HPR formation in pooled human liver microsomes (HLM). Nature of the data set: Effect of CYP enzyme inhibitors on 4-oxo-4-HPR formation from 4-HPR in HLM. Conditions: inhibitor 10 µM, 4-HPR 25 µM, 60 min. It is filed as in vitro ADME. A digest of the protocol:
as §1

Data set [4] can be described thus: Plasma levels in neuroblastoma patients given 4-HPR/LXS oral powder. Conditions: human, 595 mg/m2 per day. It is filed as in vivo. A digest of the protocol:
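Three relapsed/refractory neuroblastoma patients received oral lipid-matrix powder, 595 mg·m−2 per day given twice daily 12 h apart. On day 6 of cycle 1, venous blood was drawn just before the morning dose and every 2 h to 8 h. Samples went into foil-wrapped heparinized tubes, were centrifuged immediately, stored at −80°C and handled in the dark. Plasma was assayed by HPLC.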

Data set [5] relates to human cancer cell lines. Conditions: variety of human cancer cell lines in vitro; ref Delia et al., 1993; Mariotti et al., 1994; Kalemkerian et al., 1995; Oridate et al., 1996; O'Donnell et al., 2002; cited from earlier work.
For data set [6] the following is noted: paediatric phase I study, neuroblastoma patients; ref Villablanca et al., 2006; cited from earlier work.
Data set [7] is described as follows: Plasma levels in nu/nu mice given 4-HPR/LXS with or without ketoconazole. Format: in vivo, athymic nude (nu/nu) mice. A digest of the protocol:
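Athymic nude mice, 5–6 weeks old, were gavaged with test compound in lipid-matrix powder slurried in sterile water, 180 mg·kg−1 per day in two divided doses, alone or with ketoconazole at increasing doses. Killed 4 h after the ninth dose. Plasma from isoflurane cardiac-puncture blood, collected in the dark, was analysed by HPLC. Three mice per condition; mean ± SD.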

For data set [8], the target named is human CYP3A4 (Homo sapiens, UniProt P08684). Nature of the data set: Formation of 4-oxo-4-HPR from 4-HPR in human CYP3A4 isoenzyme microsomes. It is filed as in vitro ADME. Conditions: 4-HPR 10 µM, NADPH generating system.
The nature of data set [9]: Plasma levels in NOD/SCID mice given 4-HPR/LXS with or without ketoconazole. It is filed as in vivo. A digest of the protocol: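 NOD/SCID mice, 5–6 weeks old, were gavaged with 180 mg·kg−1 per day test compound (lipid-matrix powder slurried in water, two divided doses), alone or with ketoconazole. The dose-ranging arm was sampled 4 h after the ninth dose, the 25 mg·kg−1 arm 4 h after the fifth dose. Light-protected cardiac-puncture plasma was analysed by HPLC. Cohorts of three; mean ± SD.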

The nature of data set [10]: 4-HPR and 4-MPR metabolism kinetics in pooled mouse liver microsomes. Conditions: pH 7.4. Format: in vitro ADME. A digest of the protocol:
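Pooled mouse liver microsomes at 0.5 mg protein·mL−1 with NADPH-generating solutions in 0.1 M potassium phosphate, pH 7.4, preincubated 20 min at 37°C. Substrate added at a range of concentrations and shaken 60 min at 37°C. Stopped with ice-cold acetonitrile plus internal standard, centrifuged, and supernatant analysed by reverse-phase HPLC. Michaelis–Menten constants for product formation derived.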

The conditions of data set [11]: beagle dogs, single 10 mg/kg dose of the capsules; ref Liu et al., 2007; cited from earlier work.

Chain of human CYP3A4 (P08684 whole entry): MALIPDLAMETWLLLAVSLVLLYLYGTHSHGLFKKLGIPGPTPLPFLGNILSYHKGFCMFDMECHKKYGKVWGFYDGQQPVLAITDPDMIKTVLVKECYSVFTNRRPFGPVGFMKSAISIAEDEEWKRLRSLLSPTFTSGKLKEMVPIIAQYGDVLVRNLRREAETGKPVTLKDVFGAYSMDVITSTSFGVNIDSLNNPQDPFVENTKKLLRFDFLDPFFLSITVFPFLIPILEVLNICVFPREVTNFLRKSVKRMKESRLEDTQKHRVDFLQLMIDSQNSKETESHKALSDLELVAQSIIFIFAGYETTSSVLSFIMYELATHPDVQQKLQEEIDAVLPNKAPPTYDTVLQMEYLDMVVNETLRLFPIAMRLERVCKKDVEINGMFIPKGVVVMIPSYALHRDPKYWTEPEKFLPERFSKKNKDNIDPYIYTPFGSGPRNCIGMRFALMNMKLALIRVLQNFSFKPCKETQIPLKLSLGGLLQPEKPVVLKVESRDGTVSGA

Turning to `CC(=O)N1CCN(c2ccc(OCC3COC(Cn4ccnc4)(c4ccc(Cl)cc4Cl)O3)cc2)CC1` (stereo not drawn) [ketoconazole], the “Concentrations at which specific for CYP3A4” value in [1] was “up to 1 µM”. The “Reduction of 4-oxo-4-HPR formation from 4-HPR alone” value was 96.5% in data set [2] and 33.7% in [3].
In [4], `CC1=C(/C=C/C(C)=C/C=C/C(C)=C/C(=O)Nc2ccc(O)cc2)C(C)(C)CCC1` [4-HPR, N-(4-hydroxyphenyl)retinamide] displayed a concentration at 0 h of 7.04 ± 4.75 µM, a concentration at 2 h of 9.69 ± 7.3 µM, a concentration at 4 h of 12.8 µM and a concentration at 6 h of 13.1 ± 8.5 µM. Besides, in data set [4], the concentration at 8 h was 8.55 ± 6.42 µM. For the same molecule, the “Concentrations exhibiting cytotoxic activity” value in data set [5] was 1 to 10 µM. For the same molecule, the Maximum tolerated dose in data set [6] is 2450 mg·m^−2 per day. For the same molecule, the concentration at 4 h in [7] (athymic nude (nu/nu), mouse, plasma, oral, 180 mg/kg per day) worked out at 14.5 µM. For the same molecule, the “Increase of plasma level over control (4-HPR without ketoconazole)” value (“Increase … (4-HPR without ketoconazole)” for short) in [7] (nu/nu mice, + ketoconazole 75 mg/kg, P < 0.01) is given as 2.2 fold. In data set [8], the “4-oxo-4-HPR concentrations formed from 4-HPR” value is reported as “increased in a time-dependent manner”. Besides, in data set [9] (+ ketoconazole 18.75 mg/kg, P < 0.01), the “Increase … (4-HPR without ketoconazole)” value amounted to 3.4 fold. For the same molecule, the “Increase … (4-HPR without ketoconazole)” value in data set [9] (+ ketoconazole 25 mg/kg, 4 h after fifth dose, Fig 4C) is listed as “twofold”. Moreover, the Km (commonly the substrate concentration at which the rate is half of its maximum) at 60 min in [10] stood at 25.8 µM. Further, in [11], the Oral bioavailability entry is recorded as “approximately 16%”.
In the case of `OC(Cn1cncn1)(Cn1cncn1)c1ccc(F)cc1F` [fluconazole], in data set [2], the “Reduction of 4-oxo-4-HPR formation from 4-HPR alone” value worked out at 40.9%.

Values taken from publication PMC3144539 (British Journal of Pharmacology, 2011).
